Series [1] in a line: Inhibition of Streptococcus agalactiae 4755 hyaluronidase at pH 7.4 after 3 hrs by turbidimetric analysis. In a few lines:
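Same turbidimetric hyaluronan-lyase assay at pH 7.4 (citrate–phosphate/NaCl): SagHyal4755 2.9 ng, hyaluronan (2 mg/ml stock), BSA, 3.8% DMSO final, 3 h at 37 °C. CTAB (2.5%, in 0.5 M NaOH) precipitation, 20 min at 25 °C, A600. Activity scaled between no-inhibitor and no-enzyme samples.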

The target in series [2] is T1, Hyaluronidase (Bos taurus) (UniProt Q8SQG8+Q5E985). Put plainly: Inhibition of bovine testes hyaluronidase at 200 uM after 30 mins at pH 5 by turbidimetric analysis. The series is classed as protein assay.
For series [3], the target named is T1, Hyaluronidase (Bos taurus). Kind of series: Inhibition of bovine testes hyaluronidase at 380 uM after 30 mins at pH 5 by turbidimetric analysis. In kind it is protein assay.
Series [4] has as its target T1, Hyaluronidase (Bos taurus). Kind of series: Inhibition of bovine testes hyaluronidase at 49 uM after 30 mins at pH 5 by turbidimetric analysis. In kind it is protein assay.
The target of series [5] is T1, Hyaluronidase (Bos taurus). Put plainly: Inhibition of bovine testes hyaluronidase at 4200 uM after 30 mins at pH 5 by turbidimetric analysis. The series is classed as protein assay.
For series [6], the target named is T1, Hyaluronidase (Bos taurus). Put plainly: Inhibition of bovine testes hyaluronidase at 460 uM after 30 mins at pH 5 by turbidimetric analysis. The series is classed as protein assay.
Series [7] deals with T1, Hyaluronidase (Bos taurus). Kind of series: Inhibition of bovine testes hyaluronidase at 180 uM after 30 mins at pH 5 by turbidimetric analysis. The series is classed as protein assay.
Series [8] has as its target T1, Hyaluronidase (Bos taurus). Kind of series: Inhibition of bovine testes hyaluronidase at 190 uM after 30 mins at pH 5 by turbidimetric analysis. In kind it is protein assay.
In series [9] the target is T1, Hyaluronidase (Bos taurus). Put plainly: Inhibition of bovine testes hyaluronidase at 170 uM after 30 mins at pH 5 by turbidimetric analysis. In kind it is protein assay.
In series [10] the target is T1, Hyaluronidase (Bos taurus). Put plainly: Inhibition of bovine testes hyaluronidase at 100 uM after 30 mins at pH 5 by turbidimetric analysis. The series is classed as protein assay.
The target of series [11] is T1, Hyaluronidase (Bos taurus). Put plainly: Inhibition of bovine testes hyaluronidase at 400 uM after 30 mins at pH 5 by turbidimetric analysis. In kind it is protein assay.
Series [12] deals with T1, Hyaluronidase (Bos taurus). Put plainly: Inhibition of bovine testes hyaluronidase at 3800 uM after 30 mins at pH 5 by turbidimetric analysis. In kind it is protein assay.
Series [13] deals with T1, Hyaluronidase (Bos taurus). Kind of series: Inhibition of bovine testes hyaluronidase at 130 uM after 30 mins at pH 5 by turbidimetric analysis. The series is classed as protein assay.
In series [14] the target is T1, Hyaluronidase (Bos taurus). Put plainly: Inhibition of bovine testes hyaluronidase at 63 uM after 30 mins at pH 5 by turbidimetric analysis. In kind it is protein assay.
Series [15] has as its target T1, Hyaluronidase (Bos taurus). Put plainly: Inhibition of bovine testes hyaluronidase at 80 uM after 30 mins at pH 5 by turbidimetric analysis. In kind it is protein assay.
Series [16] concerns the target T1, Hyaluronidase (Bos taurus). Put plainly: Inhibition of bovine testes hyaluronidase at 2000 uM after 30 mins at pH 5 by turbidimetric analysis. In kind it is protein assay.
The target in series [17] is T1, Hyaluronidase (Bos taurus). Put plainly: Inhibition of bovine testes hyaluronidase at 150 uM after 30 mins at pH 5 by turbidimetric analysis. In kind it is protein assay.
The nature of series [18]: Aqueous solubility of the compound in water. The series is classed as physicochemical. In a few lines: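 Turbidity at 600 nm of test compound in DMSO added to citrate–phosphate buffer (pH 5 and pH 7.4), water and BSA (0.2 mg/ml stock), at various concentrations, read against a water reference. Enzyme testing used only concentrations showing no turbidity.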
Another series has as its system Streptococcus agalactiae. Kind of series: Inhibition of Streptococcus agalactiae 4755 hyaluronidase at 100 uM after 30 mins at pH 5.0 by turbidimetric analysis. In a few lines:
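SagHyal4755 (2.9 ng) with BSA and hyaluronan (2 mg/ml stock) in citrate–phosphate/NaCl buffer pH 5.0, 3.8% DMSO final, 30 min at 37 °C. Stopped by alkaline 2.5% CTAB, then 20 min at 25 °C. Residual-substrate turbidity read at 600 nm; no-inhibitor sample = 100%, no-enzyme sample = 0% activity. Enzyme-free compound controls were run.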

In brackets after ≈: the same amount, converted by molar mass. Activity calls are given as the source filed them. No cut-off for these calls is given here.

For orientation: IC50 means the concentration at which inhibition is half-maximal. As a reminder, the inhibition is the change of the read-out against control, counted positive when it falls. A word on the solubility: it is how much of the substance goes into solution per volume. The molecule `CCCCCCCCCC(=O)n1c(=S)oc2ccccc21` returned an IC50 in [1] of 25 µM. Besides, the inhibition entry in series [2], in series [3], in series [4], in [5], in series [6] and in series [7] was “inactive” throughout. The inhibition entry in series [8], in [9], in [10], in series [11], in series [12] and in [13] was “inactive” each time. Also, the inhibition entry in [14], in [15], in series [16] and in [17] was “inactive” each time. This molecule also came in with a solubility in series [18] of 100 µM (≈ 30.5 µg/mL). The molecule further had an inhibition in the series with Streptococcus agalactiae of 41%.
In series [1], `O=C(CCc1ccccc1)n1c(=S)[nH]c2ccccc21` had an IC50 of 29 µM. Also, the inhibition result in [2], in series [3], in [4], in series [5], in [6] and in series [7] was “inactive” in each case. Moreover, the inhibition entry in [8], in series [9], in series [10], in [11], in series [12] and in series [13] was “inactive” in each case. For the same molecule, the inhibition result in [14], in series [15], in [16] and in [17] was “inactive” throughout. In series [18], this molecule returned a solubility of 100 µM (≈ 28.2 µg/mL). In the series on Streptococcus agalactiae, this molecule registered an inhibition of 5%.
In [1], `O=C(OCc1ccccc1)n1c(=S)oc2ccccc21` registered an IC50 of 556 µM. For the same molecule, the inhibition entry in [2], in series [3], in series [4], in series [5], in series [6] and in series [7] was “inactive” throughout. Besides, the inhibition result in series [8], in series [9], in [10], in series [11], in [12] and in series [13] was “inactive” throughout. The inhibition entry (in series [14]; in [15]; in series [16]; in series [17]; in the series on Streptococcus agalactiae) was “inactive” in each case. Also, the solubility in series [18] is 100 µM (≈ 28.5 µg/mL).
For the molecule `O=C(CCCc1ccccc1)n1c(=S)oc2ccccc21`, in series [1], the IC50 was 19 µM. Besides, the inhibition entry in [2], in [3], in series [4], in series [5], in series [6] and in series [7] was “inactive” in each case. Further, the inhibition entry in series [8], in [9], in series [10], in series [11], in series [12] and in [13] was “inactive” in each case. The inhibition entry in series [14], in series [15], in series [16] and in series [17] was “inactive” each time. This molecule had a solubility in series [18] of 100 µM (≈ 29.7 µg/mL). The molecule also had an inhibition in the series on Streptococcus agalactiae of 47%.
